The results in this text go back to ChEMBL document CHEMBL4425113, “Chromenopyrazole, a Versatile Cannabinoid Scaffold with in Vivo Activity in a Model of Multiple Sclerosis” (J Med Chem, 2016).

Structures are written as SMILES. The source made the active and inactive calls. No cut-off for these calls is given here.

Data set [1] addresses T1, Cannabinoid receptor 2 (Homo sapiens, UniProt P34972). In words: Displacement of [3H]-CP55940 from human CB2 receptor expressed in HEK293 cell membranes after 90 mins by liquid scintillation counting method. (In general: In a radioligand displacement assay an active substance lowers the binding of a labelled ligand.)
The target in data set [2] is T1, Cannabinoid receptor 2. In words: Antagonist activity at human CB2 receptor expressed in HEK293 cell membranes assessed as inhibition of CP55940-mediated suppression of forskolin-stimulated cAMP accumulation at 1 uM after 60 mins by HTRF assay. Type of data set: functional, cell-based. A general note: cAMP levels reflect the balance of adenylyl cyclase and phosphodiesterase activity.

Data set [3] is filed under the species Homo sapiens. In words: Selectivity ratio of Ki for human CB1 receptor to Ki for human CB2 receptor. An outline of the steps: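 Membranes from cells transfected with hCB1 (8 μg/well; Tris 50 mM, MgCl2 5 mM, EDTA 2.5 mM, BSA 0.5 mg/mL, pH 7.4) or hCB2 (4 μg/well; EGTA 2.5 mM, BSA 1 mg/mL, pH 7.5); [3H]CP55940, 90 min at 30 °C. […] Nonspecific binding 10 μM WIN55212-2; GF/C filtration, scintillation; ≥3 experiments in triplicate.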

Data set [4] deals with T2, Cannabinoid receptor 1 (Homo sapiens, UniProt P21554). In words: biochemical. The format is cell-based, HEK293.
T2 sequence (P21554 whole entry): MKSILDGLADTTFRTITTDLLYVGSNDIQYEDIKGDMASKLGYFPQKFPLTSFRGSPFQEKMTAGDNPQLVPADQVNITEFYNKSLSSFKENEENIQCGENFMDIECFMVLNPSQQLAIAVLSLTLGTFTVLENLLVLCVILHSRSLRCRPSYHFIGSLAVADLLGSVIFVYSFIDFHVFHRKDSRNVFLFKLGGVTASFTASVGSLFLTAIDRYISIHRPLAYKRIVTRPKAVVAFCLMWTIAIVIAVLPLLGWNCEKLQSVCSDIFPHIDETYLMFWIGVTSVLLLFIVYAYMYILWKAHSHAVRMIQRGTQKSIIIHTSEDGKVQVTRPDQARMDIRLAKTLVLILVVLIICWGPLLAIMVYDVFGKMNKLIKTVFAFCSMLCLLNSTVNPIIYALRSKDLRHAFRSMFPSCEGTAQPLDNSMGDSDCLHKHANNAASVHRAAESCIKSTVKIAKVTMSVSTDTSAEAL
Data set [5] concerns the target T1, Cannabinoid receptor 2. Nature of the data set: Antagonist activity at human CB2 receptor expressed in HEK293 cell membranes assessed as inhibition of CP55940-mediated suppression of forskolin-stimulated cAMP accumulation at 200 nM after 60 mins by HTRF assay. Type of data set: functional, cell-based.
Data set [6] in a line: Binding affinity to PDEA modified AGP (unknown origin) at 40 uM by surface plasmon resonance method. The conditions noted are these: human, isolated protein. The format is ADME. In general terms: SPR reads the build-up and loss of mass on a sensor chip optically.
For data set [7], the target named is T1, Cannabinoid receptor 2. Nature of the data set: Agonist activity at human CB2 receptor expressed in HEK293 cell membranes assessed as inhibition of forskolin-stimulated cAMP accumulation after 60 mins by HTRF assay. The format is functional, cell-based.
For data set [8], the target named is T1, Cannabinoid receptor 2. In words: Agonist activity at human CB2 receptor expressed in HEK293 cell membranes assessed as inhibition of forskolin-stimulated cAMP accumulation at 200 nM after 60 mins by HTRF assay. The format is functional, cell-based. An outline of the steps: (§1)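 HEK293 cells stably expressing hCB2, 5.000 cells/well, forskolin-stimulated; Lance-Ultra TR-FRET cAMP kit, 60 min room temperature with HTRF reagents; 665/620 nm ratio converted to cAMP via standard curve; forskolin level set to 100%.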

For data set [9], the target named is T1, Cannabinoid receptor 2. In words: Agonist activity at human CB2 receptor expressed in HEK293 cell membranes assessed as inhibition of forskolin-stimulated cAMP accumulation at 1 uM after 60 mins by HTRF assay. Type of data set: functional, cell-based. A digest of the protocol: as §1
In data set [10] the target is T1, Cannabinoid receptor 2. Nature of the data set: Agonist activity at human CB2 receptor expressed in HEK293 cell membranes assessed as induction of [35S]-GTPgammaS binding after 60 mins by liquid scintillation spectrometric method. The format is functional.
In data set [11] the test system is Mus musculus. In words: Antiinflammatory activity in TMEV-induced SJL/J mouse demyelinating disease model assessed as reduction of microglial activation by measuring […] in Iba-1 expression at 5 mg/kg, ip administered for 7 days by fluorescence assay. The format is functional, organism-based. An outline of the steps: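 Female SJL/J mice, 12 weeks, inoculated intracerebrally (right hemisphere) with TMEV DA strain; sham get vehicle. Compound 5 mg/kg i.p. daily for 7 days, vehicle 10% DMSO in PBS. Perfused brains PFA-fixed; sections stained anti-Iba1 (1:1,000) plus Alexa secondary; confocal fluorescence intensity, 6 sections/animal, ≥5 animals/group; Kruskal–Wallis test.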

Data set [12] addresses T2, Cannabinoid receptor 1. In words: Agonist activity at human CB1 receptor expressed in HEK293 cell membranes assessed as induction of [35S]-GTPgammaS binding after 60 mins by liquid scintillation spectrometric method. The format is functional.
Data set [13] has as its target T1, Cannabinoid receptor 2. Nature of the data set: Partial agonist activity at human CB2 receptor expressed in HEK293 cell membranes assessed as inhibition of forskolin-stimulated cAMP accumulation at 1 uM after 60 mins by HTRF assay. The format is functional, cell-based. An outline of the steps:
as §1

Data set [14] has as its target T1, Cannabinoid receptor 2. In words: Partial agonist activity at human CB2 receptor expressed in HEK293 cell membranes assessed as inhibition of forskolin-stimulated cAMP accumulation at 200 nM after 60 mins by HTRF assay. The format is functional, cell-based. An outline of the steps: as §1
The species entered for data set [15] is Homo sapiens. Nature of the data set: Selectivity ratio of Ki for human CB2 receptor to Ki for human CB1 receptor.

One may read the Ki as a dissociation constant, usually derived from enzyme kinetics or from competition with a known ligand. Read a high Ki as lower affinity. As usually defined, the Emax is the greatest response seen or fitted, relative to the assay's reference. Broadly, the IC50 is the midpoint of a concentration-inhibition curve. As usually defined, the EC50 is the concentration needed to bring the measured effect to its halfway point.

T1 sequence (P34972 whole entry): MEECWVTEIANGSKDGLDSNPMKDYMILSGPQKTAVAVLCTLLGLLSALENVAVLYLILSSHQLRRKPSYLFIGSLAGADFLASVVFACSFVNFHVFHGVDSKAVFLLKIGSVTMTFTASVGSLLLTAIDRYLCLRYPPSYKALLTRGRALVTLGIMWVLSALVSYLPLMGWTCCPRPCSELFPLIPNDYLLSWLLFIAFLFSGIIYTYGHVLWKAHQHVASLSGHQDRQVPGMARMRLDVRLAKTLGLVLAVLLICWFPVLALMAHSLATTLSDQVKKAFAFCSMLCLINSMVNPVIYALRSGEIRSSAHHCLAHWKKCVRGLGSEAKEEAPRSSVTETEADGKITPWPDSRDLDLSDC

As to `CCCCCCC(C)(C)c1cc(OCCCO)c2c(c1)OC(C)(C)c1cn(CC)nc1-2`, the results for the inhibitory constant (Ki) in data set [1] and in data set [4] were 97.4 nM and > 40000 nM, respectively. Further, the inhibition result in data set [2] was “Active”. Also, the Ratio Ki in data set [3] is > 411.

As to `CCCCCCC(C)(C)c1cc(OC)c2c(c1)OC(C)(C)c1cn(C)nc1-2`, the Ki in [1] came out at 66.4 nM; in [4] it was 4160 nM. The inhibition entry in data set [5] was “inactive”. Further, in [6], the PB result is recorded as “Active”. For the same compound, the Ratio Ki in [3] came out at 62.6.

As to `CCCCCCC(C)(C)c1cc(OC)c2c(c1)OC(C)(C)c1cnoc1-2`, the inhibition constant Ki in data set [1] was 12.8 nM; in data set [4], > 40000 nM. The PB result in data set [6] is reported as “Active”. The maximal response (Emax) in data set [7] worked out at 101%; in [10], 98%. Moreover, in data set [7], the IC50 was 4.2 nM. In addition, the inhibition entry in [8] and in data set [9] was “Active” each time. For the same compound, the Ratio Ki in data set [3] is > 3100. In addition, in data set [11], the outcome was Active.

In the case of `CCCCCCC(C)(C)c1cc(O)c2c(c1)OC(C)(C)c1cnoc1-2`, the EC50 in [12] came out at 15.8 nM. Also, the results for the Ki in [1] and in data set [4] were 5.3 nM and 15.4 nM, respectively. Besides, the PB entry in data set [6] is recorded as “Active”. Moreover, the Emax in data set [7] was 98%; in data set [10] it was 114%. Besides, in data set [7], the IC50 was found to be 134 nM. The inhibition result in [8] and in [9] was “Active” each time. Besides, the Ratio Ki in data set [3] came out at 2.9.

Turning to `CCCCCCC(C)(C)c1cc(OCc2ccccc2)c2c(c1)OC(C)(C)c1cn[nH]c1-2`, in data set [12], the EC50 was 191 nM. For the same compound, the inhibition result in data set [13] and in [14] was “Active” throughout. The Ki in [1] stood at 93.3 nM; in data set [4], 22.4 nM. Further, the Ratio Ki in [15] came out at 4.2.

Take `CCCCCCC(C)(C)c1cc(OCCO)c2c(c1)OC(C)(C)c1cn(C)nc1-2`: the inhibition constant (Ki) in [1] was found to be 39.8 nM; in [4], 1090 nM. Moreover, the inhibition entry in data set [5] was “inactive”. In [3], the Ratio Ki came to 27.2.
